Experimental data as given in ChEMBL document CHEMBL1122845, “Inhibitors of blood platelet aggregation. Effects of some 1,2-benzisothiazol-3-ones on platelet responsiveness to adenosine diphosphate and collagen” (J Med Chem, 1985).
Values joined by “and” are separate entries in the source; they are usually repeats but may differ in a detail not shown here. Equal entries are not always repeated.

Columns and labels:
[1] = tested on: Rattus norvegicus; test: The compound was tested ex vivo at a dose of 0.15 mmol/kg for ADP induced platelet aggregation in rat; type: functional
In short: (§1)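 Fasted male rats (~200 g) or guinea pigs (~300 g), n=5-10, dosed orally (5 mL/kg) in 1% methylcellulose; methylcellulose alone as control. Killed with CO2 after 2 h. Vena cava blood citrated (102 mM rat, 129 mM guinea pig); PRP adjusted to 800000/µL (rat) or 500000/µL (guinea pig). EC25 for first-phase ADP aggregation (max 8 µM) interpolated from two 2-fold-spaced ADP levels. Dose ratio = treated/control mean EC25; Student's t-test. Some groups tested as pooled PRP.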

[2] = tested on: Rattus norvegicus; test: The compound was tested ex vivo at a dose of 0.15 mmol/kg for collagen induced platelet aggregation in rat; type: functional
In short: (§2)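 Male rats (~200 g) or guinea pigs (~300 g), overnight fasted, n=5-10, received compound orally in 1% methylcellulose (5 mL/kg); vehicle-only controls. After 2 h, CO2 kill and vena cava blood into citrate (102 mM rat, 129 mM guinea pig). PRP set to 800000/µL (rat) or 500000/µL (guinea pig). Collagen EC50 (response of 50 mm; max 50 µg/mL) interpolated from a log plot. Dose ratio = treated/control mean EC50; t-test. Pooled PRP sometimes used.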

[3] = tested on: Cavia porcellus; test: Ex vivo inhibition of ADP induced guinea pig platelet aggregation following 0.08 mmol/kg administration.; type: functional; in short: as §1
[4] = tested on: Cavia porcellus; test: Ex vivo inhibition of collagen induced guinea pig platelet aggregation following 0.08 mmol/kg administration.; type: functional; in short: as §2
[5] = tested on: Cavia porcellus; test: The compound was tested ex vivo at a dose of 0.04 mmol/kg for ADP induced platelet aggregation in guinea pig; type: functional; in short: as §1
[6] = tested on: Cavia porcellus; test: The compound was tested ex vivo at a dose of 0.04 mmol/kg for collagen induced platelet aggregation in guinea pig; type: functional; in short: as §2
[7] = species: Homo sapiens; test: In vitro inhibitory activity against human platelet aggregation in the presence of Adenosine diphosphate; type: functional
In short: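 Human citrated PRP, platelet count adjusted to 350000/µL with autologous platelet-poor plasma. 90 µL PRP preincubated 3 min at 37 °C with compound or saline (DMF vehicle where needed), stirred at 1100 rpm. ADP chosen per preparation to give a clear first-phase response (typically 1 µM). Photometric read-out: maximum rise in light transmission within 1 min. IC50 determined.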

[8] = species: Homo sapiens; test: (§3) In vitro inhibitory activity against human platelet aggregation in the presence of collagen; type: functional, organism-based
[9] = tested on: Rattus norvegicus; test: The compound was tested ex vivo at a dose of 0.08 mmol/kg for ADP induced platelet aggregation in rat; type: functional; in short: as §1
[10] = tested on: Rattus norvegicus; test: The compound was tested ex vivo at a dose of 0.08 mmol/kg for collagen induced platelet aggregation in rat; type: functional; in short: as §2
[11] = tested on: Cavia porcellus; test: The compound was tested ex vivo fat a dose of 0.15 mmol/kg for collagen induced platelet aggregation in guinea pig; type: functional; in short: as §2
[12] = tested on: Cavia porcellus; test: The compound was tested ex vivo at a dose of 0.15 mmol/kg for ADP induced platelet aggregation in guinea pig; type: functional; in short: as §1
[13] = tested on: Rattus norvegicus; test: The compound was tested ex vivo at a dose of 0.3 mmol/kg for ADP induced platelet aggregation in rat; type: functional; in short: as §1
[14] = tested on: Rattus norvegicus; test: The compound was tested ex vivo at a dose of 0.3 mmol/kg for collagen induced platelet aggregation in rat; type: functional; in short: as §2
[15] = species: Homo sapiens; test: as §3; type: functional
In short: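 Aggregation measured photometrically in human citrated PRP (350000 platelets/µL, stirred at 1100 rpm). Compound or saline preincubated 3 min at 37 °C. Collagen at a just-maximal level chosen for each sample (typically 0.7-1.4 µg/mL). Maximum increase in light transmission measured. IC50 = concentration giving 50% inhibition.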

[16] = tested on: Cavia porcellus; test: The compound was tested at a dose of 0.08 mmol/kg ex vivo for collagen induced platelet aggregation in guinea pig; type: functional; in short: as §2
[17] = tested on: Cavia porcellus; test: The compound was tested ex vivo at a dose of 0.15 mmol/kg for collagen induced platelet aggregation in guinea pig; type: functional; in short: as §2
[18] = species: Cavia porcellus; test: The compound was tested ex vivo for ADP induced platelet aggregation in guinea pig; type: functional; in short: as §1
[19] = species: Cavia porcellus; test: The compound was tested ex vivo for collagen induced platelet aggregation in guinea pig; type: functional; in short: as §2
[20] = tested on: Rattus norvegicus; test: The compound was tested at a dose of 0.15 mmol/kg ex vivo for collagen induced platelet aggregation in rat; type: functional; in short: as §2
[21] = tested on: Rattus norvegicus; test: The compound was tested ex vivo at a dose of 0.15 mmol/kg for ADP induced platelet aggregation in rat
[22] = tested on: Cavia porcellus; test: The compound was tested ex vivo at a dose of 0.08 mmol/kg for ADP induced platelet aggregation in guinea pig; type: functional; in short: as §1
[23] = tested on: Cavia porcellus; test: The compound was tested ex vivo at a dose of 0.08 mmol/kg for collagen induced platelet aggregation in guinea pig; type: functional; in short: as §2
[24] = species: Rattus norvegicus; test: The compound was tested ex vivo for ADP induced platelet aggregation in rat; type: functional; in short: as §1
[25] = species: Rattus norvegicus; test: The compound was tested ex vivo for collagen induced platelet aggregation in rat; type: functional; in short: as §2

CCN(CC)CCn1sc2ccccc2c1=O
Activity [1]: 1.3
Activity [2]: 2.6

O=c1c2ccccc2sn1CCCCN1CCCC1
Activity [3]: 1.4
Activity [4]: 1.9

O=c1c2cc(Cl)c(Cl)cc2sn1CCN1CCCC1
Activity [1]: 1.4
Activity [2]: 1.8

Cc1cc(C)c2c(=O)n(CCN3CCCCC3)sc2c1
Activity [5]: 2.1
Activity [6]: >21
Activity [3]: >24
Activity [4]: >21

COc1cc2sn(CCCCN3CC4CCC(CC4)C3)c(=O)c2cc1OC
Activity [3]: 2.6
Activity [4]: 5.4
IC50 [7]: 99 µM
IC50 [8]: 16 µM
Activity [9]: 1.4
Activity [10]: 2.4

O=c1c2ccccc2sn1CCN1CC2CCC(CC2)C1
Activity [11]: 1.7
Activity [12]: 1.1
Activity [1]: 1.6
Activity [2]: 2.2

CCN(CC)CCn1sc2cc(Cl)c(Cl)cc2c1=O
Activity [1]: 0.8
Activity [2]: 2.1
Activity [13]: 1.2
Activity [14]: 6.5

CN(CCn1sc2ccccc2c1=O)c1ccccc1
Activity [1]: 1
Activity [2]: 1.1

O=c1c2ccccc2sn1CCc1ccccn1
IC50 [7]: 20 µM
IC50 [15]: 12 µM
Activity [14]: 0.7

O=c1c2cc(Cl)c(Cl)cc2sn1CCc1ccccn1
Activity [1]: 1
Activity [2]: 1

Cc1cc(C)c2c(=O)n(CCCN3CCCCC3)sc2c1
Activity [16]: 6.7
Activity [3]: 1.4

COc1cc(OC)c2c(=O)n(CCN3CCCCC3)sc2c1
Activity [3]: >27
Activity [4]: >10

O=c1[nH]sc2ccccc12
IC50 [7]: > 200 µM
IC50 [15]: 34 µM
Activity [14]: 1

COc1cc2sn(CCN3CCCC3)c(=O)c2cc1OC
Activity [1]: 1.1
Activity [2]: 1.8

COc1cc(OC)c2c(=O)n(CCN3CCCC3)sc2c1
Activity [3]: 4.6
Activity [4]: >31

O=c1c2cc(Cl)c(Cl)cc2sn1CCN1CCCCC1
Activity [1]: 1.2
Activity [2]: 1.5

Cc1cc2sn(CCc3ccccn3)c(=O)c2cc1C
Activity [12]: 0.9
collagen EC50 dose ratio (treated/control) [17]: 0.8

CCCCCn1sc2ccccc2c1=O
Activity [14]: 1.2

O=c1c2ccccc2sn1CCCN1CCCCC1
Activity [3]: 3.7
Activity [4]: >26
IC50 [15]: 17 µM
Activity [9]: 1
Activity [10]: 2.4

COc1cc2sn(CCc3ccccn3)c(=O)c2cc1OC
Activity [12]: 1.1
Activity [1]: 1.8
Activity [2]: 2.8
collagen EC50 dose ratio (treated/control) [17]: 1.5

O=c1c2ccccc2sn1CCCCN1CCCCC1
Activity [3]: 1.1
Activity [4]: 3.4

CCN(CC)CCn1sc2cc(C)cc(C)c2c1=O.O=S(=O)(O)c1ccc2ccccc2c1
Activity [18]: 2.8
collagen EC50 dose ratio (treated/control) [19]: >36

COc1cc2sn(CCCCc3ccccn3)c(=O)c2cc1OC
Activity [12]: 2.4
collagen EC50 dose ratio (treated/control) [17]: 2.7

O=c1c2ccccc2sn1CCCN1CCCC1
Activity [3]: 2
Activity [4]: 6.2

CCN(CC)CCn1sc2cc(C)cc(C)c2c1=O
Activity [5]: 2.2
Dose ratio (treated/control collagen EC50) [6]: >17

COc1cc2sn(CCCc3ccccn3)c(=O)c2cc1OC
Activity [12]: 2.4
collagen EC50 dose ratio (treated/control) [17]: >27

O=c1c2ccccc2sn1CCO
Activity [14]: 1.3

O=c1c2ccccc2sn1CCCN1CC2CCC(CC2)C1
Activity [3]: 1.2
Activity [4]: 1.8

O=c1c2ccccc2sn1-c1ccccn1
Activity [14]: 0.9

O=c1c2ccccc2sn1-c1ccccc1
Activity [1]: 0.9
Activity [2]: 1.1

O=c1c2ccccc2sn1CCCCN1CC2CCC(CC2)C1
Activity [3]: 1.6
Activity [4]: 4.1

COc1cc2sn(CCCN3CC4CCC(CC4)C3)c(=O)c2cc1OC
Activity [3]: 0.9
Activity [4]: 1.6

O=c1c2ccccc2sn1CCCCCN1CCCCC1
Activity [3]: 1.3
Activity [4]: 1.1

Cc1cc2sn(CCN3CC4CCC(CC4)C3)c(=O)c2cc1C
Activity [1]: 1.3
Activity [20]: 1
Activity [17]: 0.7
Activity [21]: 1

Cc1cc(C)c2c(=O)n(CCN3CCCC3)sc2c1
Activity [22]: > 32
Activity [23]: > 23
Activity [3]: >32
Activity [4]: >23

O=c1c2ccccc2sn1CCN1CCCCC1
Activity [3]: 1.4
Activity [4]: 5
Activity [9]: 1.7
Activity [10]: 4

Cc1cc(C)c2c(=O)n(CCCCN3CC4CCC(CC4)C3)sc2c1
Activity [5]: 0.8
Dose ratio (treated/control collagen EC50) [6]: 1.1

O=c1c2ccccc2sn1CCCCN1CCOCC1
Activity [3]: 1.1
Activity [4]: 2.4

O=c1c2ccccc2sn1CCCN1CCOCC1
Activity [3]: 1.3
Activity [4]: 2.5

COc1cc2sn(CCCCN3CCCCC3)c(=O)c2cc1OC
Activity [3]: 1.1
Activity [4]: 1.6

COc1cc2sn(CCCN3CCCCC3)c(=O)c2cc1OC
Activity [16]: 2.5
Activity [3]: 1.1

O=c1c2ccccc2sn1CCN1CCOCC1
Activity [1]: 1
Activity [2]: 1

Cc1cc(C)c2c(=O)n(CCc3ccccn3)sc2c1
Activity [5]: 1
Dose ratio (treated/control collagen EC50) [6]: 1.6

COc1cc2sn(CCCCCCN3CC4CCC(CC4)C3)c(=O)c2cc1OC
Activity [18]: 1.1
collagen EC50 dose ratio (treated/control) [19]: 2

COc1cc2sn(CCCCCN3CC4CCC(CC4)C3)c(=O)c2cc1OC
Activity [18]: 1.7
collagen EC50 dose ratio (treated/control) [19]: 4.1

Cc1cc2sn(CCN3CCCC3)c(=O)c2cc1C
Activity [12]: 1.9
Activity [1]: 1.4
Activity [2]: 2.7
Activity [17]: > 10

COc1cc2sn(CCN3CCCCC3)c(=O)c2cc1OC
Activity [12]: 1.9
Activity [1]: 1.1
Activity [2]: 2.2
collagen EC50 dose ratio (treated/control) [17]: 7.3

O=c1c2cc(Cl)c(Cl)cc2sn1CCN1CC2CCC(CC2)C1
Activity [14]: 1

CC(=O)Oc1ccccc1C(=O)O [ASPIRIN]
Activity [18]: 1
IC50 [7]: > 1000 µM
IC50 [8]: 68 µM
Activity [24]: 1.1 and 1
Activity [25]: 1.5 and 1.8
